What was measured:
[1] = target: T1, Transient receptor potential cation channel subfamily V member 1 (Rattus norvegicus, UniProt O35433); assay: Antagonist activity at TRPV1 in neonatal rat DRG neurons assessed as inhibition of capsaicin-induced intracellular calcium after 10 mins in presence of 45Ca2+ by Beckman CP scintillation counting method; format: cell-based
Outline: (§1)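 45Ca2+ uptake in cultured spinal sensory neurons from neonatal rat. Antagonist mode: derivatives were tested against 0.5 μM capsaicin, and IC50 is the concentration that cuts the capsaicin response by 50%. Agonist mode: EC50 is the concentration giving 50% of the maximal response. Values were estimated from at least 3 replicates at each concentration.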

[2] = target: T1, Transient receptor potential cation channel subfamily V member 1; assay: Agonist activity at TRPV1 in neonatal rat DRG neurons assessed as increase in calcium influx after 10 mins in presence of 45Ca2+ by Beckman CP scintillation counting method; outline: as §1
[3] = target: Transient receptor potential cation channel subfamily V member 1 (Rattus norvegicus) (UniProt O35433); assay: Potency index, ratio of IC50 for ATC-120 to IC50 for test compound for antagonist activity at TRPV1 in neonatal rat DRG neurons
Transient receptor potential cation channel subfamily V member 1 (Rattus norvegicus), sequence (O35433 whole entry): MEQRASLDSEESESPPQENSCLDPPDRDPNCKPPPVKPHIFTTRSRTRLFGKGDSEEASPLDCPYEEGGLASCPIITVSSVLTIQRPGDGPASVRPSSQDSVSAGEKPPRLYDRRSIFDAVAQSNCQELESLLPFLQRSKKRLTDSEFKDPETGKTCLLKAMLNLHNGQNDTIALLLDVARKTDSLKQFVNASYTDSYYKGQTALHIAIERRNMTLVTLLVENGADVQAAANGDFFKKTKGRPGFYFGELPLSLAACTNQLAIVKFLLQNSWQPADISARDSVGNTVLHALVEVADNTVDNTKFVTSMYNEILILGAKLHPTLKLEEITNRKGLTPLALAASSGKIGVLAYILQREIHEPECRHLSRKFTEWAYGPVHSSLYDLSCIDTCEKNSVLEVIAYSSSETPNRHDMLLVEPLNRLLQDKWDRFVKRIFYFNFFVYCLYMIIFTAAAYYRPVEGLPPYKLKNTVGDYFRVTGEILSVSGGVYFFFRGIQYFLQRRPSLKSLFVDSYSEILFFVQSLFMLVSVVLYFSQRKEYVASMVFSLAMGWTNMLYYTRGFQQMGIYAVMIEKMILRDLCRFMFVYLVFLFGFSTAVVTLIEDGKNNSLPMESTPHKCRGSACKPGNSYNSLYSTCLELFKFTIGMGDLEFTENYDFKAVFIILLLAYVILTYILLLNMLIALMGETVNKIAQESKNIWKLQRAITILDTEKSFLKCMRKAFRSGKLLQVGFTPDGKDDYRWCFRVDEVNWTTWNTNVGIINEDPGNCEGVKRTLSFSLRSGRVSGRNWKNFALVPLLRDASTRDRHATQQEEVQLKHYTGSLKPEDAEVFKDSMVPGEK

T1 sequence (O35433 whole entry): as above

| IC50 [1] | EC50 [2] | Ratio IC50 [3] | Compound |
| --- | --- | --- | --- |
| 0.24 µM | > 100 µM | – | C[C@@H](NC(=O)CCc1ccc(C(C)(C)C)cc1)c1ccc(NS(C)(=O)=O)cc1 |
| – | > 100 µM | – | C[C@@H](NC(=O)C#Cc1ccc(C(C)(C)C)cc1)c1ccc(NS(C)(=O)=O)cc1 |
| – | > 100 µM | – | C[C@@H](NC(=S)NCc1ccc(C(C)(C)C)cc1)c1ccc(NS(C)(=O)=O)cc1 |
| – | > 100 µM | – | C[C@@H](NC(=O)COc1ccc(C(C)(C)C)cc1)c1ccc(NS(C)(=O)=O)cc1 |
| 0.68 µM | > 100 µM | – | C[C@@H](NC(=O)NCc1ccc(C(C)(C)C)cc1)c1ccc(NS(C)(=O)=O)cc1 |
| 0.3 µM | > 100 µM | – | C[C@@H](NC(=S)CCc1ccc(C(C)(C)C)cc1)c1ccc(NS(C)(=O)=O)cc1 |
| 0.27 µM | > 100 µM | – | CC(Cc1ccc(C(C)(C)C)cc1)C(=O)N[C@H](C)c1ccc(NS(C)(=O)=O)cc1 (mixture of isomers) |

More lines, now with the values behind:

| Compound | IC50 [1] | EC50 [2] | Ratio IC50 [3] |
| --- | --- | --- | --- |
| C=Cc1cc([C@@H](C)NC(=O)/C(C)=C/c2ccc(C(C)(C)C)cc2)ccc1NS(C)(=O)=O | – | > 100 µM | 2 |
| C[C@@H](NC(=O)COc1ccc(C(C)(C)C)cc1)c1ccc(NS(C)(=O)=O)c(F)c1 | – | > 100 µM | – |
| C[C@@H](N/C(COc1ccc(C(C)(C)C)cc1)=N/C#N)c1ccc(NS(C)(=O)=O)cc1 | – | > 100 µM | – |
| C/C(=C\c1ccc(C(C)(C)C)cc1)C(=O)N[C@H](C)c1ccc(NS(C)(=O)=O)cc1 | – | > 100 µM | – |
| C[C@@H](NC(=O)/C=C/c1ccc(C(C)(C)C)cc1)c1ccc(NS(C)(=O)=O)cc1 | 0.16 µM | > 100 µM | – |
| C[C@@H](NC(=S)COc1ccc(C(C)(C)C)cc1)c1ccc(NS(C)(=O)=O)cc1 | – | > 100 µM | – |
| C[C@@H](NC(=S)/C=C/c1ccc(C(C)(C)C)cc1)c1ccc(NS(C)(=O)=O)cc1 | 5 µM | > 100 µM | – |
| C/C(=C\c1ccc(C(C)(C)C)cc1)C(=O)N[C@H](C)c1ccc(NS(C)(=O)=O)c(F)c1 | – | > 100 µM | – |

From ChEMBL document CHEMBL4118150, “2-Methylacrylamide as a bioisoster of thiourea group for 1,3-dibenzylthioureido TRPV1 receptor antagonists” (Bioorg Med Chem Lett, 2018)
